# Laboratory results: ChEMBL document CHEMBL2157900, “Design, synthesis and in vitro activities on anti-platelet aggregation of 4-methoxybenzene-1,3-isophthalamides” (Bioorg Med Chem Lett, 2012)
# System: not listed separately
# Test: Antiplatelet activity against rat platelet rich plasma assessed as inhibition of ADP-induced platelet aggregation after 2 mins by Born test method
# Assay type: functional
# Summary of the method: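 Rat blood was collected into 3.8% sodium citrate (1:9, v/v). Platelet-rich plasma was obtained by centrifugation at room temperature for 10 min (500–800 rpm). Platelet-poor plasma, made by spinning PRP at room temperature for 15 min (3000 rpm), set zero. Compound was incubated with PRP for 2 min, then aggregation was stimulated with ADP and read on an aggregometer. Results are given as percentage inhibition and IC50.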
row,IC50 [nM],Compound
1,300,COc1ccc(C(=O)Nc2ccccc2I)cc1C(=O)Nc1ccccc1I
2,770,COc1ccc(C(=O)Nc2ccccc2)cc1C(=O)Nc1ccccc1
3,600,COc1ccc(C(=O)Nc2ccc(F)cc2)cc1C(=O)Nc1ccc(F)cc1
4,660,COc1ccc(C(=O)Nc2ccccc2Br)cc1C(=O)Nc1ccccc1Br
5,490,COc1cccc(NC(=O)c2ccc(OC)c(C(=O)Nc3cccc(OC)c3)c2)c1
6,20,COc1ccc(C(=O)Nc2ccccc2Cc2ccccc2)cc1C(=O)Nc1ccccc1Cc1ccccc1
7,670,COc1ccc(C(=O)Nc2ccc(C(C)=O)cc2)cc1C(=O)Nc1ccc(C(C)=O)cc1
8,810,CCOc1cccc(NC(=O)c2ccc(OC)c(C(=O)Nc3cccc(OCC)c3)c2)c1
9,240,COc1ccc(C(=O)NCCc2ccccc2)cc1C(=O)NCCc1ccccc1
10,510,COc1ccc(C(=O)Nc2ccc(Br)cc2)cc1C(=O)Nc1ccc(Br)cc1
11,490,COc1ccc(C(=O)Nc2ccc(I)cc2)cc1C(=O)Nc1ccc(I)cc1
12,490,CCCCOc1ccc(NC(=O)c2ccc(OC)c(C(=O)Nc3ccc(OCCCC)cc3)c2)cc1
13,760,COc1ccc(C(=O)NCc2cccnc2)cc1C(=O)NCc1cccnc1 [PICOTAMIDE]
14,640,COc1ccc(C(=O)Nc2ccc(C)cc2)cc1C(=O)Nc1ccc(C)cc1
15,590,COc1ccc(C(=O)Nc2ccccc2CC#N)cc1C(=O)Nc1ccccc1CC#N
16,860,COc1ccc(C(=O)Nc2ccccc2F)cc1C(=O)Nc1ccccc1F
17,750,COc1ccc(C(=O)Nc2ccc([N+](=O)[O-])cc2)cc1C(=O)Nc1ccc([N+](=O)[O-])cc1
18,580,COc1ccc(C(=O)NCc2ccccc2)cc1C(=O)NCc1ccccc1

# System: Platelet
# Test: Ratio of picotamide IC50 to compound IC50 for rat platelet rich plasma assessed as inhibition of ADP-induced platelet aggregation
# Assay type: functional
row,Compound,Ratio IC50
1,COc1ccc(C(=O)Nc2ccccc2Cc2ccccc2)cc1C(=O)Nc1ccccc1Cc1ccccc1,10
